Source: ChEMBL document CHEMBL5046317, “Diminishing GSH-Adduct Formation of Tricyclic Diazepine-based Mutant IDH1 Inhibitors” (ACS Med Chem Lett, 2022)
In brackets after ≈: the same amount, converted by molar mass.

Legend:
[1] = target: Isocitrate dehydrogenase [NADP] cytoplasmic (Homo sapiens, UniProt O75874, R132H); test: Inhibition of IDH1 R132H mutant (unknown origin) assessed as reduction in NADPH consumption using alpha-KG as substrate incubated for 60 mins by Kinase-GLO reagent based assay
[2] = target: P-gp (ABCB1) (Homo sapiens, UniProt P08183); test: Substrate activity at P-gp (unknown origin) transfected in LLC-PK1 cells expressing human MDR1 gene assessed as efflux ratio of permeability across basolateral to apical membrane at 0.1 uM; format: ADME, cell-based
[3] = system: MOG-G-UVW; test: Antiproliferative activity against human MOG-G-UVW cells assessed as inhibition of cell proliferation incubated for 72 hrs by cell titer-Glo assay; format: functional, cell-based
[4] = Metabolic stability in human liver microsomes assessed as intrinsic clearance; format: ADME, Microsome; conditions: read-out: CLH
[5] = system: P-gp (Mdr1) (Rattus norvegicus); test: Substrate activity at rat P-gp transfected in […]-MDR1 expressing Mdr1 gene assessed as efflux ratio of permeability across basolateral to apical membrane at 0.1 uM
[6] = target: T1, Nuclear receptor subfamily 1 group I member 2 (Homo sapiens, UniProt O75469); test: Inhibition of PXR (unknown origin)
T1 sequence (O75469 whole entry): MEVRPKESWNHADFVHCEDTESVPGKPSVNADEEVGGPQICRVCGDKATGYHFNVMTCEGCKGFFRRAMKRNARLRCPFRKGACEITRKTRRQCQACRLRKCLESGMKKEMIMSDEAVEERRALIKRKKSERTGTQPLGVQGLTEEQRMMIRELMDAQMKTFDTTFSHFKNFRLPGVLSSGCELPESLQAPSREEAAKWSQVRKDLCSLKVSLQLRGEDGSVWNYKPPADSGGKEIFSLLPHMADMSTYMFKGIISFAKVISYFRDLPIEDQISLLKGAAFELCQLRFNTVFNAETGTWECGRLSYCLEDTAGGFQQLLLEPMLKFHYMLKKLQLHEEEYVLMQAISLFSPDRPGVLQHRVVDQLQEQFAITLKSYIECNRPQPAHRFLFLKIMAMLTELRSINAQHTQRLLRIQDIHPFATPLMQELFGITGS

[7] = target: Cytochrome P450 3A4 (Homo sapiens, UniProt P08684); test: Inhibition of CYP3A4 (unknown origin); format: ADME
[8] = target: Isocitrate dehydrogenase [NADP] cytoplasmic (Homo sapiens, UniProt O75874); test: Inhibition of IDH1 (unknown origin)
[9] = target: T2, Isocitrate dehydrogenase [NADP], mitochondrial (Homo sapiens, UniProt P48735); test: Inhibition of IDH2 (unknown origin)
T2 sequence (P48735 whole entry): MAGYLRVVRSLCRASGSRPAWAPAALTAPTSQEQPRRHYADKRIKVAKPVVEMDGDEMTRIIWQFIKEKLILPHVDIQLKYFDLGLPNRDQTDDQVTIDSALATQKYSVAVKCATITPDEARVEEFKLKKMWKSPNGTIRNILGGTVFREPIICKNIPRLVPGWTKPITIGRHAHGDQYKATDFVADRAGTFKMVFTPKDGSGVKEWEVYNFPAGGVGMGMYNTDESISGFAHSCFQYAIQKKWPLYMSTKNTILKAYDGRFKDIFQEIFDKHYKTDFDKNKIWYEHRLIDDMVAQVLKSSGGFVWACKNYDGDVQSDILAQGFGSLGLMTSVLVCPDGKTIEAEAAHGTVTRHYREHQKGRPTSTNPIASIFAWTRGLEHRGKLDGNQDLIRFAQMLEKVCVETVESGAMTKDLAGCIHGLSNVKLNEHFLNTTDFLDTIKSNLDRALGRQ

[10] = Drug metabolism in dog liver microsomes assessed as glutathione-adduct formation measured after 60 mins in presence of NADPH; format: ADME, Canis lupus familiaris, Microsome; conditions: 1 h
[11] = Permeability of the compound in pig LLC-PK1 cells expressing MDR1; format: ADME, cell-based, Sus scrofa; conditions: read-out: permeability
[12] = Clearance in dog at 2 mg/kg, iv measured up to 24 hrs by LC-MS/MS analysis; format: ADME, organism-based, Canis lupus familiaris; conditions: in vivo
Outline: (§1)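 Single-dose PK in rat and dog. Rat received 0.5 mg/kg IV and 1 mg/kg PO; dog received 2 mg/kg IV and 10 mg/kg PO. Parameters derived: terminal t1/2, Vd, clearance and oral bioavailability F.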

[13] = Distribution coefficient, logD of compound at pH 7.4 by HPLC analysis; format: physicochemical; conditions: octanol/water
[14] = Half life in dog at 2 mg/kg, iv measured up to 24 hrs by LC-MS/MS analysis; format: ADME, organism-based, Canis lupus familiaris; conditions: in vivo; outline: as §1
[15] = Oral bioavailability in rat 1 mg/kg measured up to 24 hrs by LC-MS/MS analysis; format: ADME, organism-based; conditions: in vivo; outline: as §1
[16] = Clearance in rat at 0.5 mg/kg, iv measured up to 24 hrs by LC-MS/MS analysis; format: ADME, organism-based; conditions: in vivo; outline: as §1
[17] = Half life in rat at 0.5 mg/kg, iv measured up to 24 hrs by LC-MS/MS analysis; format: ADME, organism-based; conditions: in vivo; outline: as §1
[18] = Solubility of the compound at pH 6.5; format: physicochemical; conditions: buffer
[19] = Volume of distribution in dog at 2 mg/kg, iv measured up to 24 hrs by LC-MS/MS analysis; format: ADME, organism-based, Canis lupus familiaris; conditions: in vivo; outline: as §1
[20] = Solubility of the compound at pH 7; format: physicochemical; conditions: buffer
[21] = Oral bioavailability in dog 10 mg/kg measured up to 24 hrs by LC-MS/MS analysis; format: ADME, organism-based, Canis lupus familiaris; conditions: in vivo; outline: as §1
[22] = Solubility of the compound at pH 2; format: physicochemical; conditions: buffer
[23] = Volume of distribution in rat at 0.5 mg/kg, iv measured up to 24 hrs by LC-MS/MS analysis; format: ADME, organism-based; conditions: in vivo; outline: as §1

P-gp (ABCB1), sequence (P08183 whole entry): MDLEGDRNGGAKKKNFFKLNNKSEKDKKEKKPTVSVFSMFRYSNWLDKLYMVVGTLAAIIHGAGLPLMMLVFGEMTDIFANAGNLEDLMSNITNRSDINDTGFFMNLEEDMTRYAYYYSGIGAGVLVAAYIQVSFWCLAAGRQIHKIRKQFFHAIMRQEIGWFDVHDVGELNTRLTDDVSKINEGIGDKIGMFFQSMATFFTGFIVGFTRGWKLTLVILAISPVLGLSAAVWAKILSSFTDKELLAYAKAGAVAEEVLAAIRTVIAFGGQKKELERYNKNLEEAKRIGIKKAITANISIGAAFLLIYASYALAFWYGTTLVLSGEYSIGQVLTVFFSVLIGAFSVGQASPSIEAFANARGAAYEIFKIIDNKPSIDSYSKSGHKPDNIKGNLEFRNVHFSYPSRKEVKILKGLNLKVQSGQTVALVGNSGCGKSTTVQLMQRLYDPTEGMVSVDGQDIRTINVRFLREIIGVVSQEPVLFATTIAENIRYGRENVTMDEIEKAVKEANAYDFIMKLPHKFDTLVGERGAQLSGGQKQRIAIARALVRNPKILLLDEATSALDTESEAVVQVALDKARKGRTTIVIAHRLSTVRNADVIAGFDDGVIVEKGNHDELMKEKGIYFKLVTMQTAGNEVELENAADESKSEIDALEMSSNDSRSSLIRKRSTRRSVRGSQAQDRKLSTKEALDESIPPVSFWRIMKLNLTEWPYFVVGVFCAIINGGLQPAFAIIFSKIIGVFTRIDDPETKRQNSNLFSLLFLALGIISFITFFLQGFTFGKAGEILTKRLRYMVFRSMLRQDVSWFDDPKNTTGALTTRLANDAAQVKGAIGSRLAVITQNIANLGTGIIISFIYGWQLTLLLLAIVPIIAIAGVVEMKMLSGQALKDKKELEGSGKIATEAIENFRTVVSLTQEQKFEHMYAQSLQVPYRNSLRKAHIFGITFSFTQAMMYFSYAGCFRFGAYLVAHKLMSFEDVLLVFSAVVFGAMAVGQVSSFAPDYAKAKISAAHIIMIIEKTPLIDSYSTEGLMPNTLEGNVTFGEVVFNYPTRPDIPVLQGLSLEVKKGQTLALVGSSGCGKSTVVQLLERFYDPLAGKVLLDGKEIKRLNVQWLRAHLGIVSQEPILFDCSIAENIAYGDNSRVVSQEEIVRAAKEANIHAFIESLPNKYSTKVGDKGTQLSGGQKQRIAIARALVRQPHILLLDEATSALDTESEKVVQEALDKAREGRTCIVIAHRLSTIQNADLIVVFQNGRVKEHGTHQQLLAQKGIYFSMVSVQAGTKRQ
Isocitrate dehydrogenase [NADP] cytoplasmic (Homo sapiens, UniProt O75874, R132H), sequence (O75874 2-414 R132H limits assumed): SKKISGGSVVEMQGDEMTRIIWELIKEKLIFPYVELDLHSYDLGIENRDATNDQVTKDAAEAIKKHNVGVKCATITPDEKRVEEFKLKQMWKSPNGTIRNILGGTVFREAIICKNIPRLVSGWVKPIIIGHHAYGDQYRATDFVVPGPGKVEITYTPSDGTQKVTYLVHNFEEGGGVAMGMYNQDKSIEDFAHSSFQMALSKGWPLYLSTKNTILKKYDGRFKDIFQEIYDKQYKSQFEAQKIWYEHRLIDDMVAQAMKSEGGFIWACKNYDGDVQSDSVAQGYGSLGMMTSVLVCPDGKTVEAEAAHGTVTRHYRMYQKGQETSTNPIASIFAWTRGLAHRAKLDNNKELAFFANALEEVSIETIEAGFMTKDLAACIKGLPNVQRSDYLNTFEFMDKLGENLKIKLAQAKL
Isocitrate dehydrogenase [NADP] cytoplasmic (Homo sapiens, UniProt O75874), sequence (O75874 whole entry): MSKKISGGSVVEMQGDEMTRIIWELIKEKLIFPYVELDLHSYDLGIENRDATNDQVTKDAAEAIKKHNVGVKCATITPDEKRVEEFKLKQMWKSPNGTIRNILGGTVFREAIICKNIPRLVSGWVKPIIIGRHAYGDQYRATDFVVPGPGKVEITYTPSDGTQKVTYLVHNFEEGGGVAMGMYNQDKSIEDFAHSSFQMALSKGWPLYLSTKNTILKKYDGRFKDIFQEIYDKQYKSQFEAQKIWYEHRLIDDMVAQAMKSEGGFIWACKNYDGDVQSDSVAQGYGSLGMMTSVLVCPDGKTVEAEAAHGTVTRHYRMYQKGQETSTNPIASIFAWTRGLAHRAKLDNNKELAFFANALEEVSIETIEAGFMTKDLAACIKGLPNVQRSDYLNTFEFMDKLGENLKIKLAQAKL
Cytochrome P450 3A4, sequence (P08684 whole entry): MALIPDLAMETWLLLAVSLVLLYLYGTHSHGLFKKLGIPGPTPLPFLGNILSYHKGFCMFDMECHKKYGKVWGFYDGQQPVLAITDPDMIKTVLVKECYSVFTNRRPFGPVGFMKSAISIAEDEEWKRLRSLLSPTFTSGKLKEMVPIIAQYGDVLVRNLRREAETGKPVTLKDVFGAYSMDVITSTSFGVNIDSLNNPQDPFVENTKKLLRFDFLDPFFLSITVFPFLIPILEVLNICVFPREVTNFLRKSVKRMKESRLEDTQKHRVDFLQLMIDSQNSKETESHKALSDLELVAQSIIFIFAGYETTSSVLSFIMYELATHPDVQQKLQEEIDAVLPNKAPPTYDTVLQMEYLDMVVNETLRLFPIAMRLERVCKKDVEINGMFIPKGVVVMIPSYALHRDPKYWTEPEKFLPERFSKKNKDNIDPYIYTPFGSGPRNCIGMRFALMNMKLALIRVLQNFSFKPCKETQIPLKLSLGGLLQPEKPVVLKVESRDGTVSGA

| SMILES | IC50 [1] [nM] | efflux ratio at 0.1 µM [2] | IC50 [3] [nM] | CLint scaled [4] [mL/min/kg] | further results |
| --- | --- | --- | --- | --- | --- |
| Cc1cnc2c(c1)CN(C(=O)[C@H]1CC[C@H](OC(C)C)CC1)c1cc(N3CC4CCC3CO4)ccc1N2 (some centres not stated) | 113 | 2.2 | 456 |  |  |
| CC(C)O[C@H]1CC[C@H](C(=O)N2Cc3cccnc3Nc3ccc(N4C[C@@H]5C[C@H]4CO5)cc32)CC1 |  |  | 60.6 | 34 |  |
| CC(C)O[C@H]1CC[C@H](C(=O)N2Cc3cc(S(C)(=O)=O)cnc3Nc3ccc(N4CC5CCC4CO5)cc32)CC1 (some centres not stated) | 11200 |  | > 10000 |  |  |
| CC(C)O[C@H]1CC[C@H](C(=O)N2Cc3nccnc3Nc3ccc(C4CCOCC4)cc32)CC1 | 22.4 | 1.4 | 146 | 92 |  |
| CC(C)O[C@H]1CC[C@H](C(=O)N2Cc3cccnc3Nc3ccc(N4CC5CCC4CO5)c(F)c32)CC1 (some centres not stated) |  | 3.1 | 205 | 210 |  |
| CC(C)O[C@H]1CC[C@H](C(=O)N2Cc3cc(Cl)cnc3Nc3ccc(N4CC5CCC4CO5)cc32)CC1 (some centres not stated) | 28.7 |  | 95.9 |  | efflux ratio at 0.1 µM [5]: 4.6 |
| CC(C)O[C@H]1CC[C@H](C(=O)N2Cc3cccnc3Nc3ccc(N4C[C@H]5CC[C@@H]4CO5)cc32)OC1 | 21.6 |  | 17.8 | 21 | IC50 [6]: 18000 nM; IC50 [7]: 1000 nM; IC50 [8]: > 50000 nM; IC50 [9]: > 50000 nM |
| CC(C)O[C@H]1CC[C@H](C(=O)N2Cc3cccnc3Nc3cnc(C4COCCO4)cc32)CC1 (some centres not stated) | 181 | 3.7 | 581 | 20 |  |
| COC1C[C@H]2CC[C@@H](C1)N2c1ccc2c(c1)N(C(=O)C1CCN(CC(F)(F)F)CC1)Cc1cccnc1N2 (some centres not stated) | 15.6 |  | 61 |  |  |
| CC(C)O[C@H]1CC[C@H](C(=O)N2Cc3cccnc3Nc3ccc(N4CC5(CCCOC5)C4)cc32)CC1 |  |  | 119 |  |  |
| CC(C)O[C@H]1CC[C@H](C(=O)N2c3cc(N4C[C@@H]5C[C@H]4CO5)ccc3Nc3ncccc3C2C)CC1 (some centres not stated) | 25.3 | 3.4 | 88.6 | 143 |  |
| O=C(C1CCc2ccccc2CC1)N1Cc2cccnc2Nc2ccc(N3CCOCC3)cc21 | > 50000 | 1.7 | 43 | 1500 | IC50 [6]: 3200 nM; IC50 [7]: > 5000 nM; IC50 [8]: > 5000 nM |
| CC(C)O[C@H]1CC[C@H](C(=O)N2Cc3cccnc3Nc3cnn(CC4CCOCC4)c32)CC1 | 1390 |  | 5020 |  |  |
| O=C(C1CCN(CC(F)(F)F)CC1)N1Cc2cc(F)cnc2Nc2ccc(N3C[C@@H]4C[C@H]3CO4)cc21 | 8.7 | 2.2 | 42.4 | 33 |  |
| CC(C)O[C@H]1CC[C@H](C(=O)N2Cc3cncnc3Nc3ccc(N4C[C@@H]5C[C@H]4CO5)cc32)CC1 | 197 | 8.1 | 810 | 177 |  |
| CC(C)O[C@H]1CC[C@H](C(=O)N2Cc3cccnc3Nc3ccc(N4CC5CCC4CO5)cc32)CC1 (some centres not stated) | 11 | 3.6 | 17.2 |  |  |
| CC(C)O[C@H]1CC[C@H](C(=O)N2Cc3cc(F)cnc3Nc3ccc(N4CC5CCC4CO5)cc32)CC1 (some centres not stated) | 21.2 | 2.9 | 18.2 |  |  |
| CC(C)O[C@H]1CC[C@H](C(=O)N2Cc3cccnc3Nc3ccc(N4CCOCC4)cc32)CC1 | 34.9 |  | 64.4 |  |  |
| CC(C)O[C@H]1CC[C@H](C(=O)N2Cc3cccnc3Nc3ccc(C4COCCO4)cc32)OC1 (some centres not stated) |  | 1.1 | 88.5 | 34 | Activity [10]: 7% |
| CC(C)O[C@H]1CC[C@H](C(=O)N2Cc3cc(F)cnc3Nc3ccc(N4C[C@H]5CC[C@@H]4CO5)cc32)OC1 | 11 | 1.4 | 8.1 | 22 |  |
| CC(C)O[C@H]1CC[C@H](C(=O)N2Cc3cccnc3Nc3cc(F)c(N4CC5CCC4CO5)cc32)CC1 (some centres not stated) |  | 2.5 | 36.2 | 124 |  |
| CC(C)O[C@H]1CC[C@H](C(=O)N2Cc3cccnc3Nc3cc(F)c(C4COCCO4)cc32)OC1 (some centres not stated) | 32.5 | 1.2 | 53.6 | 58 | Papp [11]: 38.7 ×10⁻⁶ cm/s; clearance [12]: 26 mL/min/kg; logD [13]: 2.67; half-life [14]: 6 h; bioavailability [15]: 100%; clearance [16]: 69 mL/min/kg; half-life [17]: 1.1 h; Activity [10]: 1%; solubility [18]: 154 µM (≈ 72.6 µg/mL); Vd [19]: 5.1 L/kg; solubility [20]: 123 µM (≈ 58 µg/mL); bioavailability [21]: 77%; solubility [22]: 143 µM (≈ 67.4 µg/mL); Vd [23]: 3.7 L/kg |
| CC(C)O[C@H]1CC[C@H](C(=O)N2Cc3cc(F)cnc3Nc3ccc(C4COCCO4)cc32)OC1 (some centres not stated) | 24.4 | 0.9 | 56.9 | 50 | Activity [10]: 12% |
| CC(C)O[C@H]1CC[C@H](C(=O)N2Cc3cc(F)cnc3Nc3ccc(-c4cnn(C)c4)cc32)OC1 | 4.9 | 1.2 | 18.3 | 51 |  |
| CC(C)O[C@H]1CC[C@H](C(=O)N2Cc3cccnc3Nc3cnc(N4C[C@@H]5C[C@H]4CO5)cc32)CC1 | 116 | 6.6 | 261 | 64 |  |
